Source: ChEMBL document CHEMBL1124104, “(Acyloxy)benzophenones and (acyloxy)-4-pyrones. A new class of inhibitors of human neutrophil elastase” (J Med Chem, 1988)
Values belong to the compound of their own block, whether it stands above or below them.

Columns and labels:
[1] = target: T1, Neutrophil elastase (Homo sapiens, UniProt P08246); assay: Inhibitory activity against human leukocyte elastase at 10e-6 M
T1 sequence (P08246 whole entry): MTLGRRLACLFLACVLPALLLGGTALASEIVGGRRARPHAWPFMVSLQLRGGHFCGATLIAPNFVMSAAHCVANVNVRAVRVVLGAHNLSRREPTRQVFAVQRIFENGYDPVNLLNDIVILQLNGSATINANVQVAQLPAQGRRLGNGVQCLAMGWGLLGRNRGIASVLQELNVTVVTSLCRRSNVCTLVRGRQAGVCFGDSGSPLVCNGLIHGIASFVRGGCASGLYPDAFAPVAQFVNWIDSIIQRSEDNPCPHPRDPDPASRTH

[2] = Inhibitory activity against pancreatic elastase; IA = Inactive at 10e-5 M
[3] = target: T2, Neutrophil elastase (Homo sapiens) (UniProt P08246); assay: Inhibitory activity against [14C]-Elastin hydrolysis at 3 uM concentration and 3h.
T2 sequence (whole entry): T1 sequence (P08246 whole entry)
In short: (§1)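 Elastase digestion of [¹⁴C]elastin, quantitated by radiolabel release (method of Bielefeld et al.). Substrate, inhibitor and elastase were all present for the whole run, and % inhibition was read at 1, 2 and 3 h.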

[4] = target: T2, Neutrophil elastase (Homo sapiens); assay: Inhibitory activity against [14C]elastin hydrolysis at 3 uM concentration and 2 hr.; in short: as §1
[5] = target: T2, Neutrophil elastase (Homo sapiens); assay: Inhibitory activity against [14C]elastin hydrolysis at 3 uM concentration and 1h.; in short: as §1
[6] = target: T1, Neutrophil elastase; assay: Inhibitory activity against human leukocyte elastase at 10e-7 M
[7] = target: T2, Neutrophil elastase (Homo sapiens); assay: Inhibitory activity against [14C]elastin hydrolysis at 4 uM concentration and 1h.; in short: as §1
[8] = target: T2, Neutrophil elastase (Homo sapiens); assay: Inhibitory activity against [14C]elastin hydrolysis at 4 uM concentration and 2 hr.; in short: as §1
[9] = target: T2, Neutrophil elastase (Homo sapiens); assay: Inhibitory activity against [14C]-Elastin hydrolysis at 2 uM concentration and 2 hr.; in short: as §1
[10] = Inhibitory activity against Hog pancreatic elastase;IA = Inactive at 10e-5 M; parameters: species or system Sus scrofa
[11] = target: T2, Neutrophil elastase (Homo sapiens); assay: Inhibitory activity against [14C]elastin hydrolysis at 2 uM concentration and 1h.; in short: as §1
[12] = target: T2, Neutrophil elastase (Homo sapiens); assay: Inhibitory activity against [14C]elastin hydrolysis at 4 uM concentration and 3h.; in short: as §1
[13] = target: T2, Neutrophil elastase (Homo sapiens); assay: Inhibitory activity against [14C]-Elastin hydrolysis at 2 uM concentration and 3h.; in short: as §1
[14] = target: T2, Neutrophil elastase (Homo sapiens); assay: Inhibitory activity against human leukocyte elastase at 10e-4 M
In short: (§2)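 HLE activity followed as rise in absorbance at 410 nm from nitroanilide release; substrate (methoxysuccinyl)Ala-Ala-Pro-Val nitroanilide at 10⁻⁴ M. Run in 0.2 M Tris, pH 8.0, 30 °C. Inhibitors and substrate dissolved in DMSO, which made up 10% of the final medium. Enzyme titrated to give 0.12 OD unit/min per 10 mm path.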

[15] = target: T2, Neutrophil elastase (Homo sapiens); assay: Inhibitory activity against [14C]elastin hydrolysis at 1 uM concentration and 2 hr.; in short: as §1
[16] = target: T2, Neutrophil elastase (Homo sapiens); assay: Inhibitory activity against [14C]elastin hydrolysis at 1 uM concentration and 1h.; in short: as §1
[17] = target: T2, Neutrophil elastase (Homo sapiens); assay: Inhibitory activity against [14C]-Elastin hydrolysis at 0.5 uM concentration and 2 hr.; in short: as §1
[18] = target: T2, Neutrophil elastase (Homo sapiens); assay: Inhibitory activity against [14C]elastin hydrolysis at 1 uM concentration and 3h.; in short: as §1
[19] = target: T2, Neutrophil elastase (Homo sapiens); assay: Inhibitory activity against [14C]elastin hydrolysis at 0.5 uM concentration and 1h.; in short: as §1
[20] = target: T2, Neutrophil elastase (Homo sapiens); assay: Inhibitory activity against [14C]elastin hydrolysis at 0.5 uM concentration and 3h.; in short: as §1
[21] = Inhibitory activity against Hog pancreatic elastase; IA = Inactive at 10e-5 M; parameters: species or system Sus scrofa
[22] = target: T1, Neutrophil elastase; assay: Inhibitory activity against human leukocyte elastase;IA = Inactive at 10e-4 M; in short: as §2
[23] = Inhibitory activity against Hog pancreatic elastase IA = Inactive at 10e-5 M; parameters: species or system Sus scrofa
[24] = target: T1, Neutrophil elastase; assay: Binding affinity towards human leukocyte elastase at 10e-8 M; in short: as §2
[25] = target: T1, Neutrophil elastase; assay: Inhibitory activity against human leukocyte elastase at 10e-8 M
[26] = target: T1, Neutrophil elastase; assay: Inhibitory activity against human leukocyte elastase at 10e-5 M; in short: as §2
[27] = target: T1, Neutrophil elastase; assay: Inhibitory activity against human leukocyte elastase; No inhibition at 1x10E-2 M; in short: as §2

IC50 [1]: 3000 nM
SMILES: CC(C)(C)C(=O)Oc1ccc(C(OC(=O)CCC(=O)O)c2ccc(OC(=O)C(C)(C)C)cc2)cc1

IC50 [6]: 800 nM
SMILES: CC(C=O)Cc1cc(C(=O)c2ccccc2)ccc1OC(=O)C(C)(C)C (stereo not drawn)

inhibition [3]: 29%
inhibition [4]: 40%
inhibition [5]: 56%
inhibition [9]: 29%
inhibition [15]: 14%
inhibition [11]: 39%
inhibition [16]: 29%
inhibition [13]: 8%
SMILES: CC(C)(C)C(=O)Oc1ccc(S(=O)(=O)c2ccc(OC(=O)C(C)(C)C)cc2)cc1

inhibition [17]: 19%
inhibition [9]: 81%
inhibition [15]: 63%
inhibition [11]: 81%
inhibition [18]: 47%
inhibition [16]: 45%
inhibition [19]: 20%
inhibition [13]: 76%
inhibition [20]: 6%
SMILES: CC(C)(C)C(=O)Oc1ccc(C(=O)c2ccc(OC(=O)C(C)(C)C)cc2OC(=O)C(C)(C)C)cc1

IC50 [2]: Not Active
IC50 [6]: 200 nM
IC50 [21]: Not Active
SMILES: CC(C)(C)C(=O)Oc1ccc(C(=O)OCc2cc(=O)c(OC(=O)C(C)(C)C)co2)cc1

inhibition [3]: 10%
inhibition [4]: 32%
inhibition [5]: 62%
inhibition [9]: 12%
inhibition [15]: 10%
inhibition [11]: 36%
inhibition [16]: 14%
inhibition [13]: 9%
SMILES: CC(C)(C)C(=O)Oc1ccc(C(=O)c2ccccc2)c(OC(=O)C(C)(C)C)c1

IC50 [1]: 5400 nM
SMILES: CC(C)(C)C(=O)Oc1ccccc1C(=O)OCc1cc(=O)c(OC(=O)C(C)(C)C)co1

IC50 [6]: 850 nM
SMILES: C=C(C)Cc1cc(C(=O)c2ccccc2)ccc1OC(=O)C(C)(C)C

IC50 [6]: 460 nM
SMILES: CC(C)(C)C(=O)Oc1ccc(Cc2ccc(OC(=O)C(C)(C)C)cc2)cc1

IC50 [1]: 1500 nM
SMILES: CC(CO)Cc1cc(C(=O)c2ccccc2)ccc1OC(=O)C(C)(C)C (stereo not drawn)

IC50 [27]: No inhibition
SMILES: CC1(C)Cc2cc(C(=O)c3ccccc3)ccc2OC1=O

IC50 [6]: 10000 nM
SMILES: CC(C)(C)C(=O)Oc1ccccc1C(=O)c1ccccc1

IC50 [27]: No inhibition
SMILES: CC1(C)C(=O)Oc2ccc(C(=O)c3ccccc3)cc21

IC50 [6]: 450 nM
SMILES: CC(C)(C)C(=O)Oc1ccc(Oc2ccc(OC(=O)C(C)(C)C)cc2)cc1

The next lines start with the compound.

SMILES: CCCCCCCCCCCCCCCCCC(=O)OCc1cc(=O)c(OC(=O)C(C)(C)C)co1
IC50 [2]: Not Active
inhibition [3]: 13%
inhibition [4]: 39%
inhibition [5]: 67%
IC50 [6]: 100 nM
inhibition [7]: 79%
inhibition [8]: 53%
inhibition [9]: 21%
IC50 [10]: Not Active
inhibition [11]: 57%
inhibition [12]: 21%
inhibition [13]: 9%

SMILES: O=c1cc(COC2CCOCC2)occ1OC(=O)[C@]12C[C@H]3C[C@H](C[C@H](C3)C1)C2
inhibition [14]: 33%

SMILES: CCCCCCCC/C=C/CCCCCCCCCCCC(=O)OCc1cc(=O)c(OC(=O)C(C)(C)C)co1
inhibition [3]: 32%
inhibition [4]: 46%
inhibition [5]: 74%
IC50 [6]: 160 nM
inhibition [7]: 77%
inhibition [8]: 50%
inhibition [9]: 33%
inhibition [11]: 61%
inhibition [12]: 22%
inhibition [13]: 13%

SMILES: CC(C)(C)C(=O)Oc1coc(CO)cc1=O
IC50 [22]: Not Active

SMILES: CCCCCCCCCCCCCCCC(=O)OCc1cc(=O)c(OC(=O)C(C)(C)C)co1
IC50 [6]: 110 nM

SMILES: CCCCCCCCCCCCC(C)(C)C(=O)OCc1cc(=O)c(OC(=O)C(C)(C)C)co1
IC50 [6]: 600 nM

SMILES: CCCCCCCC/C=C/CCCCCCCC(=O)OCc1cc(=O)c(OC(=O)C(C)(C)C)co1
IC50 [6]: 300 nM

SMILES: Cc1cc(C)c(C(=O)OCc2cc(=O)c(OC(=O)C(C)(C)C)co2)c(C)c1
IC50 [1]: 8400 nM

SMILES: CC(C)(C)C(=O)Oc1ccc(C(=O)c2ccc(OC(=O)C(C)(C)C)cc2OC(=O)C(C)(C)C)c(OC(=O)C(C)(C)C)c1
inhibition [17]: 38%
IC50 [2]: Not Active
IC50 [23]: Not Active
Ki [24]: 68 nM
inhibition [9]: 85%
inhibition [15]: 72%
inhibition [11]: 81%
inhibition [18]: 59%
IC50 [25]: 27 nM
inhibition [16]: 62%
inhibition [19]: 38%
inhibition [13]: 82%
inhibition [20]: 21%

SMILES: CC(C)(C)C(=O)Oc1coc(COC2CCOCC2)cc1=O
IC50 [26]: 43000 nM

SMILES: CCCCCCCC/C=C/CCCCCCCCCC(=O)OCc1cc(=O)c(OC(=O)C(C)(C)C)co1
IC50 [6]: 210 nM

SMILES: CCCCCCCCCCCCCCCCCCCC(=O)OCc1cc(=O)c(OC(=O)C(C)(C)C)co1
IC50 [6]: 130 nM

SMILES: CCCCCCC/C=C/CCCCCCCCC(=O)Oc1coc(COC(=O)CCCCCCC/C=C/CCCCCCCC)cc1=O
IC50 [1]: 6100 nM
